{
  "source": "ChEMBL document CHEMBL1144767",
  "about": "“Characterization of chemical libraries for luciferase inhibitory activity” (J Med Chem, 2008)",
  "key": {"[1]": {"target": "T1, Luciferin 4-monooxygenase (Photinus pyralis, UniProt P08659)", "T1 sequence (P08659 whole entry)": "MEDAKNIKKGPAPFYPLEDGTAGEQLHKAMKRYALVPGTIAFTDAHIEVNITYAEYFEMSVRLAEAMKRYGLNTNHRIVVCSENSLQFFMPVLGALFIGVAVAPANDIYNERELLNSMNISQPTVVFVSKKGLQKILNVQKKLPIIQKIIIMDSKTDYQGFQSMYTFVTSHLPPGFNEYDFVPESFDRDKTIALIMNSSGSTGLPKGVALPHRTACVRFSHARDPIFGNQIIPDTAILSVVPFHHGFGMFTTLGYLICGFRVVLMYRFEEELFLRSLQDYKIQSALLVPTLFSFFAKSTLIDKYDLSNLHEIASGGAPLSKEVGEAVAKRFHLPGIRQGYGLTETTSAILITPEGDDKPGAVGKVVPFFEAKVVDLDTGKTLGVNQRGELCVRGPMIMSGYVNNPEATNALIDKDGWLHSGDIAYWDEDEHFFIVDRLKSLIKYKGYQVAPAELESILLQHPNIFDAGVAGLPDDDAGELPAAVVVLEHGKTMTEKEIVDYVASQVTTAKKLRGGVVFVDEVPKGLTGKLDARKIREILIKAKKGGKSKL", "assay": "Inhibition of Photinus pyralis luciferase by PK-Light assay"}, "[2]": {"target": "T1, Luciferin 4-monooxygenase", "assay": "Inhibition of Photinus pyralis luciferase"}, "[3]": {"target": "T1, Luciferin 4-monooxygenase", "assay": "Inhibition of Photinus pyralis luciferase by Easy lite assay", "how_it_was_run": "(§1)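 Detection by 2 µL of EasyLite or Kinase-Glo reagent (Kinase-Glo containing P. pennsylvanica luciferase). 1536-well luminescence. 16 two-fold concentrations, duplicate wells, repeated on two or three days.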"}, "[4]": {"target": "T2, Luciferin 4-monooxygenase (Photuris pensylvanica, UniProt Q27757)", "T2 sequence (Q27757 whole entry)": "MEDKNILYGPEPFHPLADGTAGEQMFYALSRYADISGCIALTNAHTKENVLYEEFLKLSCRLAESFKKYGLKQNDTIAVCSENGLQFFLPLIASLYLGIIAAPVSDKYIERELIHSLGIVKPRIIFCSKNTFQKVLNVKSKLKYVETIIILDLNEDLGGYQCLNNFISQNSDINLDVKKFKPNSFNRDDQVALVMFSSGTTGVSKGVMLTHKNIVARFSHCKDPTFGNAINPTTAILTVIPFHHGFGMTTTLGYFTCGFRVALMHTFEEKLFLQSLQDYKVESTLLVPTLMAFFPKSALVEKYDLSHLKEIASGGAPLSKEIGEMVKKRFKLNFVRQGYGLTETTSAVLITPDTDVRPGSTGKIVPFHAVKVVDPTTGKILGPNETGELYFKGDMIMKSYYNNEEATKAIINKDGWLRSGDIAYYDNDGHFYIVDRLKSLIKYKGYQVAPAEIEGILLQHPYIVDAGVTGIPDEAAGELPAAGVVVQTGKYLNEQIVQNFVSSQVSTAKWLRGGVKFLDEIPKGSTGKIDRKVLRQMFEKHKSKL", "assay": "Inhibition of luciferase Photuris pennsylvanica by Promega Kinase-Glo assay", "how_it_was_run": "as §1"}, "[5]": {"target": "T1, Luciferin 4-monooxygenase", "assay": "Inhibition of Photinus pyralis luciferase by Steady-Glo reporter gene assay", "how_it_was_run": "(§2)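 5 nM purified P. pyralis luciferase in SteadyGlo or BrightGlo reporter-gene reagent; no extra ATP or D-luciferin added. 1536-well luminescence. Curves from 16 two-fold concentrations in duplicate, repeated on two or three separate days.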"}, "[6]": {"target": "T1, Luciferin 4-monooxygenase", "assay": "Inhibition of Photinus pyralis luciferase by BrightGlo reporter gene assay", "how_it_was_run": "as §2"}, "[7]": {"assay": "Inhibition of Renilla reniformis luciferase"}, "[8]": {"target": "Luciferin 4-monooxygenase (Photinus pyralis) (UniProt P08659)", "sequence (P08659 whole entry)": "as the sequence (P08659 whole entry) above", "assay": "Inhibition of […] luciferase at 20 uM assessed as quenching of luminescence", "parameters": "scale not given: the % may be the effect or the level left", "how_it_was_run": "(§3)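 Light attenuation in two-chamber quartz cuvette at room temperature. One half holds the reaction, the other holds compound in the same buffer. Firefly reaction: 100 µM ATP and D-luciferin, 100 nM enzyme, 5 nm slit. Renilla reaction: 50 µM coelenterazine, 100 nM enzyme, 10 nm slit. Emission scanned 400–700 nm in 2 nm steps, 0.1 s integration. Compounds 2-fold diluted from 100 µM.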"}, "[9]": {"system": "Renilla reniformis", "assay": "Inhibition of Renilla reniformis luciferase at 20 uM assessed as quenching of luminescence", "parameters": "scale not given: the % may be the effect or the level left", "how_it_was_run": "as §3"}, "[10]": {"target": "Luciferin 4-monooxygenase (Photinus pyralis) (UniProt P08659)", "assay": "Inhibition of […] luciferase at 100 uM", "how_it_was_run": "as §3"}},
  "note": "pIC50: −log10 of the molar value. Activity calls are given as the source filed them. The calls are words filed in the database; no cut-off is given here.",
  "data": [
    {"smiles": "Cc1cc(-c2ccc(/N=N/c3ccc4c(S(=O)(=O)O)cc(S(=O)(=O)O)c(N)c4c3O)c(C)c2)ccc1/N=N/c1ccc2c(S(=O)(=O)O)cc(S(=O)(=O)O)c(N)c2c1O", "note": "[EVANS BLUE]", "values": [
      {"measurement": "pIC50", "setting": "[1]", "result": 5.16},
      {"measurement": "pIC50", "setting": "[2]", "result": 5.77},
      {"measurement": "pIC50", "setting": "[3]", "result": 5.12},
      {"measurement": "pIC50", "setting": "[4]", "result": 4.70},
      {"measurement": "pIC50", "setting": "[5]", "result": 4.66},
      {"measurement": "pIC50", "setting": "[6]", "result": 4.77},
      {"measurement": "pIC50", "setting": "[7]", "result": 5.00},
      {"measurement": "Activity", "setting": "[8]", "result": 50, "unit": "%"},
      {"measurement": "Activity", "setting": "[9]", "result": 50, "unit": "%"}
    ]},
    {"smiles": "Cc1ccc(O)c(/N=N/c2ccccc2)n1", "values": [
      {"measurement": "pIC50", "setting": "[1]", "result": 5.77},
      {"measurement": "pIC50", "setting": "[2]", "result": 5.35},
      {"measurement": "pIC50", "setting": "[3]", "result": 5.90},
      {"measurement": "pIC50", "setting": "[4]", "result": 5.74},
      {"measurement": "pIC50", "setting": "[5]", "result": 5.80},
      {"measurement": "pIC50", "setting": "[6]", "result": 5.70},
      {"measurement": "pIC50", "setting": "[7]", "result": 4.44},
      {"measurement": "Activity", "setting": "[10]", "result": "inactive"}
    ]}
  ]
}
